Assay [1] has as its target T1, IgG receptor FcRn large subunit p51 (Homo sapiens, UniProt P55899). The assay can be described thus: Ratio of QRF-Asp-TGHFGGLYP-Lys-NGP IC50 to compound IC50 for soluble human FcRn.
Assay [2] deals with T1, IgG receptor FcRn large subunit p51. The assay can be described thus: Inhibition of IgG binding to soluble human FcRn after 2 hrs by competition ELISA. For orientation: An ELISA detects its analyte on a solid surface through an enzyme-linked reagent.
Assay [3] has the same target. The assay can be described thus: Binding affinity to soluble human FcRn at pH 6 by surface plasmon resonance assay. The gist of the method: (§1)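 shFcRn was amine-coupled to a CM5 dextran chip, and peptide dilutions were run at pH 6 or pH 7.4 on a Biacore 3000 or T100. The equilibrium response was plotted against concentration and fitted to a steady-state affinity model to give Kd.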
(In general: Surface plasmon resonance follows binding to a sensor surface in real time, without labels.)

The target is the same in assay [4]. The assay can be described thus: Binding affinity to soluble human FcRn at pH 7.4 by surface plasmon resonance assay. The gist of the method: as §1
Assay [5] shares this target. The assay can be described thus: Ratio of RF-Pen-TGHFG-Sar-NMeLeu-YPC IC50 to compound IC50 for soluble human FcRn.

Numbered stars: 1 amine (or outer) side, 2 acyl side, 3 side chain; on linkers, the order of the positions; unused ones are H or OH. Bridge positions count the residues as written; N and C are the ends. Square brackets hold non-standard residues; d marks the D form. Peptide text beside a SMILES is read from it. I, II: the chains in the order shown. X3 = CN(CCCNC(=O)CCNC(=O)CCSCC(=O)[*:1])CCCNC(=O)CCNC(=O)CCSCC(=O)[*:2]; Phe(4-guanidino) = N=C(N)Nc1ccc(C[C@H](N)C(=O)O)cc1; X1 = O=C(C(=O)[*:2])[C@H](Cc1ccc(O)cc1)N[*:1]; NMeL = CN[C@@H](CC(C)C)C(=O)O; Pen = CC(C)(S)[C@H](N)C(=O)O; Sar = CNCC(=O)O

We go through ten molecules from ChEMBL document CHEMBL1156264, “Synthesis and structure-activity relationships of dimeric peptide antagonists of the human immunoglobulin G-human neonatal Fc receptor (IgG-FcRn) interaction” (J Med Chem, 2010).

T1 sequence (P55899 whole entry): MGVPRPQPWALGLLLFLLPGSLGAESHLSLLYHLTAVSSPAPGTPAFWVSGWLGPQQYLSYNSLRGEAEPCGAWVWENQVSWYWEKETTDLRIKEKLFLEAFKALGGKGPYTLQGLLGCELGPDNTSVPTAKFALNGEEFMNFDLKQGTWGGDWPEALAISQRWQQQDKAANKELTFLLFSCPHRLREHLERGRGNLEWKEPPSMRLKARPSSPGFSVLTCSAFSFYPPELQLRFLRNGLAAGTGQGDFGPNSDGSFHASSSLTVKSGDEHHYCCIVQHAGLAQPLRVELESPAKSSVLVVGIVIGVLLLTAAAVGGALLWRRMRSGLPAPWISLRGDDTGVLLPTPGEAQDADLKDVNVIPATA

One may read the IC50 as the point on the concentration scale where inhibition reaches its midpoint. For the molecule `CC(C)C[C@H]1C(=O)N[C@@H](Cc2ccc(O)cc2)C(=O)C(=O)N2CCC[C@H]2C(=O)N[C@H](C(=O)N[C@@H](CC(N)=O)C(=O)NCC(=O)N2CCC[C@H]2C(N)=O)CCCCNC(=O)C[C@H](NC(=O)[C@H](Cc2ccccc2)NC(=O)CSCCC(=O)NCCCN(CCCNC(=O)CCSCC(=O)N[C@@H](CCC(N)=O)C(=O)N[C@@H](CCCNC(=N)N)C(=O)N[C@@H](Cc2ccccc2)C(=O)N[C@H]2CC(=O)NCCCC[C@@H](C(=O)N[C@@H](CC(N)=O)C(=O)NCC(=O)N3CCC[C@H]3C(N)=O)NC(=O)[C@@H]3CCCN3C(=O)C(=O)[C@H](Cc3ccc(O)cc3)NC(=O)[C@H](CC(C)C)N(C)C(=O)CN(C)C(=O)CNC(=O)[C@H](Cc3ccccc3)NC(=O)[C@H](Cc3c[nH]cn3)NC(=O)CNC(=O)[C@H]([C@@H](C)O)NC2=O)CC(=O)NCC(=O)O)C(=O)N[C@@H]([C@@H](C)O)C(=O)NCC(=O)N[C@@H](Cc2c[nH]cn2)C(=O)N[C@@H](Cc2ccccc2)C(=O)NCC(=O)N(C)CC(=O)N1C`, the Ratio IC50 in assay [1] came to 37. In assay [2], this molecule displayed a concentration for half-maximal inhibition (IC50) of 0.6 µM.

As a reminder, the Kd is the equilibrium constant for the complex coming apart. Low readings indicate tighter binding, high ones weaker binding. As to `CC(=O)N[C@@H](CCCNC(=N)N)C(=O)N[C@@H](Cc1ccccc1)C(=O)N[C@@H]1C(=O)N[C@@H]([C@@H](C)O)C(=O)NCC(=O)N[C@@H](Cc2ccc(NC(=N)N)cc2)C(=O)NCC(=O)N(C)CC(=O)N(C)[C@@H](CC(C)C)C(=O)N[C@@H](Cc2ccc(O)cc2)C(=O)C(=O)N2CCC[C@H]2C(=O)N[C@H](C(N)=O)CSSC1(C)C` (Ac-RF[Pen]TG[Phe(4-guanidino)]G[Sar][NMeL][X1]PC-NH2; disulfide 3-12), the Kd in assay [3] came out at 0.062 µM; in assay [4], 0.074 µM. In assay [2], the 50% inhibitory concentration (IC50) came to 1 µM.

For the molecule `CC(=O)N[C@@H](CCCNC(=N)N)C(=O)N[C@@H](Cc1ccccc1)C(=O)N[C@@H]1C(=O)N(C)[C@@H](C)C(=O)NCC(=O)N[C@@H](Cc2cnc[nH]2)C(=O)N[C@@H](Cc2ccccc2)C(=O)N[C@H]2CCCN(CC(=O)N(C)[C@@H](CC(C)C)C(=O)N[C@@H](Cc3ccc(O)cc3)C(=O)C(=O)N3CCC[C@H]3C(=O)N[C@H](C(N)=O)CSSC1(C)C)C2=O`, the Kd in assay [3] was 0.15 µM; in assay [4] it was 0.95 µM. In assay [2], this molecule showed an IC50 of 1.1 µM.

For `CC(=O)N[C@@H](CCCNC(=N)N)C(=O)N[C@@H](Cc1ccccc1)C(=O)N[C@@H]1C(=O)N[C@@H]([C@@H](C)O)C(=O)NCC(=O)N[C@@H](Cc2cnc[nH]2)C(=O)N[C@@H](Cc2ccccc2)C(=O)N[C@H]2CCCN(CC(=O)N(C)[C@@H](CC(C)C)C(=O)N[C@@H](Cc3ccc(O)cc3)C(=O)C(=O)N3CCC[C@H]3C(=O)N[C@H](C(N)=O)CSSC1(C)C)C2=O`, the Kd was 0.043 µM in assay [3] and 0.26 µM in assay [4]. In assay [2], this molecule showed an IC50 of 0.43 µM.

With `CC(=O)N[C@@H](CCCNC(=N)N)C(=O)N[C@@H](Cc1ccccc1)C(=O)N[C@H]1CSSC[C@@H](C(N)=O)NC(=O)[C@@H]2CCCN2C(=O)C(=O)[C@H](Cc2ccc(O)cc2)NC(=O)[C@H](CC(C)C)NC(=O)CNC(=O)CNC(=O)[C@H](Cc2ccccc2)NC(=O)[C@H](Cc2cnc[nH]2)NC(=O)CNC(=O)[C@H]([C@@H](C)O)NC1=O`, in assay [3], the Kd was 5.9 µM. This molecule also returned a half-inhibitory concentration (IC50) in assay [2] of 37 µM.

For `CC(=O)N[C@@H](CCC(N)=O)C(=O)N[C@@H](CCCNC(=N)N)C(=O)N[C@@H](Cc1ccccc1)C(=O)N[C@H]1CSSC[C@@H](C(=O)N[C@@H](CC(N)=O)C(=O)NCC(=O)N2CCC[C@H]2C(N)=O)NC(=O)[C@@H]2CCCN2C(=O)C(=O)[C@H](Cc2ccc(O)cc2)NC(=O)[C@H](CC(C)C)NC(=O)CNC(=O)CNC(=O)[C@H](Cc2ccccc2)NC(=O)[C@H](Cc2cnc[nH]2)NC(=O)CNC(=O)[C@H]([C@@H](C)O)NC1=O`, the dissociation constant (Kd) amounted to 5.3 µM in assay [3] and 37 µM in assay [4]. The IC50 in assay [2] is 40 µM.

Consider `CC(=O)N[C@@H](CCCNC(=N)N)C(=O)N[C@@H](Cc1ccccc1)C(=O)N[C@H]1CC(=O)NCCCC[C@@H](C(N)=O)NC(=O)[C@@H]2CCCN2C(=O)C(=O)[C@H](Cc2ccc(O)cc2)NC(=O)[C@H](CC(C)C)N(C)C(=O)CN(C)C(=O)CNC(=O)[C@@H](Cc2ccccc2)NC(=O)[C@H](Cc2c[nH]cn2)NC(=O)CNC(=O)[C@H]([C@@H](C)O)NC1=O`, for which the Kd was found to be 0.14 µM in assay [3] and 0.93 µM in assay [4]. In assay [2], this molecule showed an IC50 of 1.9 µM.

As to `CC(=O)N[C@@H](CCCNC(=N)N)C(=O)N[C@@H](Cc1ccccc1)C(=O)N[C@@H]1C(=O)N[C@@H]([C@@H](C)O)C(=O)NCC(=O)N[C@@H](Cc2c[nH]cn2)C(=O)N[C@@H](Cc2ccccc2)C(=O)NCC(=O)N(C)CC(=O)N(C)[C@@H](CC(C)C)C(=O)N[C@@H](Cc2ccc(O)cc2)C(=O)C(=O)N2CCC[C@H]2C(=O)N[C@H](C(N)=O)CSSC1(C)C`, the Kd in assay [3] came out at 0.031 µM; in assay [4], 0.17 µM. In assay [2], the IC50 turned out to be 0.52 µM.

On to `CC(C)C[C@H]1C(=O)N[C@@H](Cc2ccc(O)cc2)C(=O)C(=O)N2CCC[C@H]2C(=O)N[C@H](C(N)=O)CSSC(C)(C)[C@H](NC(=O)[C@H](Cc2ccccc2)NC(=O)[C@H](CCCNC(=N)N)NC(=O)CCC(=O)N(C)CCN(C)C(=O)CCC(=O)N[C@@H](CCCNC(=N)N)C(=O)N[C@@H](Cc2ccccc2)C(=O)N[C@@H]2C(=O)N[C@@H]([C@@H](C)O)C(=O)NCC(=O)N[C@@H](Cc3c[nH]cn3)C(=O)N[C@@H](Cc3ccccc3)C(=O)NCC(=O)N(C)CC(=O)N(C)[C@@H](CC(C)C)C(=O)N[C@@H](Cc3ccc(O)cc3)C(=O)C(=O)N3CCC[C@H]3C(=O)N[C@H](C(N)=O)CSSC2(C)C)C(=O)N[C@@H]([C@@H](C)O)C(=O)NCC(=O)N[C@@H](Cc2c[nH]cn2)C(=O)N[C@@H](Cc2ccccc2)C(=O)NCC(=O)N(C)CC(=O)N1C`, for which the Ratio IC50 in assay [5] is 100. Besides, the IC50 in assay [2] came out at 0.0052 µM.

Regarding `CC(C)C[C@H]1C(=O)N[C@@H](Cc2ccc(O)cc2)C(=O)C(=O)N2CCC[C@H]2C(=O)N[C@H](C(=O)N[C@@H](CC(N)=O)C(=O)NCC(=O)N2CCC[C@H]2C(N)=O)CCCCNC(=O)C[C@H](NC(=O)[C@H](Cc2ccccc2)NC(=O)CSCCC(=O)NCCC(=O)NCCCN(C)CCCNC(=O)CCNC(=O)CCSCC(=O)N[C@@H](CCC(N)=O)C(=O)N[C@@H](CCCNC(=N)N)C(=O)N[C@@H](Cc2ccccc2)C(=O)N[C@H]2CC(=O)NCCCC[C@@H](C(=O)N[C@@H](CC(N)=O)C(=O)NCC(=O)N3CCC[C@H]3C(N)=O)NC(=O)[C@@H]3CCCN3C(=O)C(=O)[C@H](Cc3ccc(O)cc3)NC(=O)[C@H](CC(C)C)N(C)C(=O)CN(C)C(=O)CNC(=O)[C@H](Cc3ccccc3)NC(=O)[C@H](Cc3c[nH]cn3)NC(=O)CNC(=O)[C@H]([C@@H](C)O)NC2=O)C(=O)N[C@@H]([C@@H](C)O)C(=O)NCC(=O)N[C@@H](Cc2c[nH]cn2)C(=O)N[C@@H](Cc2ccccc2)C(=O)NCC(=O)N(C)CC(=O)N1C` (I: QRFDTGHFG[Sar][NMeL][X1]PKNGP-NH2 / II: FDTGHFG[Sar][NMeL][X1]PKNGP-NH2; lactam I:4-I:14, II:2-II:12; linker I:N-II:N via X3), the Ratio IC50 in assay [1] came out at 9.2.
